The list is not random: actives were taken first. Their share in the collection is about 4%.
MT stabilize HCS: microtubule stabilizers in HeLa cells; HeLa tubulin immunostaining HCS, 24 h; share of cells brighter than vehicle mean+2SD; % tubulin-high responders, % at 10 µM; 0.83% of 200,000 active;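 active means plate Z-score above 3 for both tubulin-high and condensed-nucleus cell shares, with cell loss under 80%, at 10 µM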;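 further: anti alpha tubulin signal scored within the nucleus-defined area of each cell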
Pf gamet viab: kills late stage P. falciparum gametocytes; P. falciparum stage V gametocytes, ATP luminescence, 24 h; inhibition, % at 10.9 µM; 0.065% of 150,000 active;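 active means inhibition above the mean plus 3 SD of compounds within the control limits, set per campaign, cut at about 38% in these data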
WT yeast gro inh: growth inhibition of WT yeast, mitochondrial fusion screen | mitochondrial fusion phenotypic screen, WT strain | inhibition, % at 10 µM | 2.1% of 190,000 active | AID 1362; in the data active means inhibition above about 58%; tested in S. cerevisiae
KCC2 mod: modulates chloride dependent transport by human KCC2. Q9H2X9. B-score of Tl+ flux slope (higher = more flux/activation; lower = inhibition) at 10 µM. KCC2 cells, thallium flux FluoZin-2 fluorescence. AID 1456. 2.2% of 190,000 active;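 active means thallium flux slope and its plate-corrected score both differing from the plate sample mean at a set confidence after two filtering rounds, in either direction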;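 further: slope of fluorescence scaled to starting intensity during 10 to 20 s after thallium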
bCat nuc transl: beta-catenin nuclear translocation modulation. HeLa beta-catenin nuclear translocation, immunofluorescence imaging. nuclear translocation activity, % at 5 µM. 0.3% of 190,000 active. AID 1665;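 active means nuclear translocation activity above 50% at 5 µM, with a well cell count of 50 or more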;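 further: per-cell ratio of nuclear to cytoplasmic median beta-catenin stain intensity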
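System: Human HeLa cells, endogenous beta-catenin | Compound dosing: 5 µM primary, 0.02–20 µM confirmation | Timing: 24 h compound exposure at 37°C, 5% CO2 | Measured by: Fluorescence imaging of beta-catenin antibody stain plus DAPI | Read-out basis: % activation of per-cell nuclear versus cytoplasmic median beta-catenin signal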
Of the large screens only hits and unclear results are named; the others gave an inactive call.

Cc1onc(-c2ccccc2Cl)c1C(=O)Nc1nnc(-c2ccc(Br)cc2)s1	WT yeast gro inh 68 (no result: Pf gamet viab)
O=S(=O)(NCc1ccccc1)c1cccc(S(=O)(=O)N2CCOCC2)c1	none (no result: KCC2 mod)
Cc1ccc(NC(=S)N/N=C/c2c(C)[nH]c3ccccc23)cc1	WT yeast gro inh 96
Cc1ccc(C2CCN(C(=S)NC(C)(C)C)C2)cc1 (stereo unspecified)	none
CCOC(=O)C1CCCN(c2c(NCCN(CC)c3ccccc3)c(=O)c2=O)C1 (stereo unspecified)	none (no result: Pf gamet viab)
CC(=NCCc1c(C)[nH]c2ccc(C)cc12)C1=C(O)CC(c2ccccc2)CC1=O (stereo unspecified)	MT stabilize HCS 15.6
O=C(CSc1nc(-c2ccco2)cc(C(F)(F)F)n1)Nc1cccnc1	MT stabilize HCS 58 (no result: Pf gamet viab)
O=C(Nc1ccc(O)cc1)c1cccc(Oc2ccc([N+](=O)[O-])cc2)c1	MT stabilize HCS 37
COc1cccc(Nc2nnc(SCC(=O)Nc3sccc3C(N)=O)s2)c1	none
CCCCOC(=O)c1ccc(NC(=S)NC(=O)c2c(Br)c(C)nn2C)cc1	KCC2 mod 29
C/C(=N\NC(=S)NCc1ccccc1)c1ccc(C(C)(C)C)cc1	WT yeast gro inh 63
O=S(=O)(Nc1cc(Cl)ccc1N1CCCCC1)c1cccs1	WT yeast gro inh 60 (no result: Pf gamet viab, KCC2 mod)
COC(=O)c1cnc(NNS(=O)(=O)c2ccc(C(F)(F)F)cc2)nc1C(F)(F)F	none (no result: MT stabilize HCS, WT yeast gro inh)
CCOC(=O)Nc1ccc2c(c1)N(C(=O)OC)c1ccccc1CC2	MT stabilize HCS 34.3
CCCCCOc1ccc(CSc2n[nH]c(C)n2)cc1	WT yeast gro inh 80
Cc1nn2c(=O)cc(COC(=O)c3ccc(S(=O)(=O)N4CCCCC4)cc3)nc2s1	MT stabilize HCS 15 (no result: bCat nuc transl)
CCC(C)(C)c1ccc(OCCCC[n+]2cccc(C)c2)c(C(C)(C)CC)c1	WT yeast gro inh 98 (no result: bCat nuc transl)
COc1ccc(/C=N/NC(=O)c2ccc(Br)cc2)cc1Cn1cc(Cl)cn1	none
O/N=C/c1cc(Cl)ccc1OCc1cccc2ccccc12	WT yeast gro inh 96.8 (no result: Pf gamet viab)
O=C(N/N=C/c1cccc(O)c1)c1ccc(COc2cccc3cccnc23)cc1	none (no result: Pf gamet viab)
COc1ccc(CN2CCC(C)CC2)cc1OCc1ccccc1	none (no result: MT stabilize HCS, WT yeast gro inh, KCC2 mod, bCat nuc transl)
COc1cc(OC)cc(C(=O)NCCC(=O)NCCc2ccc(OC)c(OC)c2)c1	none
O=C(O)CCNS(=O)(=O)c1ccc2ccccc2c1	none
COc1ccc(C2CC(c3cccs3)=NN2C(=O)COC(=O)C2CCCCC2)cc1OC (stereo unspecified)	none
O=C(CSc1nc(-c2ccco2)cc(C(F)(F)F)n1)Nc1ccc(C(=O)N2CCOCC2)cc1	none (no result: Pf gamet viab)
CC(C)CC(=O)Nc1ccc(-c2nc3ccccc3c(=O)[nH]2)cc1	none
Cc1cccc(-n2c(-c3csc(C)c3C)n[nH]c2=S)c1	none
CC(C)c1ccccc1NC(=S)NN(Cc1ccccc1)c1ccccc1	WT yeast gro inh 62
CCCC(=O)N1c2ccccc2C(=C2SC(C(=O)OC)=C(C(=O)OC)S2)C(=S)C1(C)C	MT stabilize HCS 42 (no result: Pf gamet viab)
COCc1c(Br)c(C)nc(OCC(=O)N/N=C/c2cc(C)n(-c3ccc([N+](=O)[O-])cc3)c2C)c1C#N	none
CCOC(=O)CNS(=O)(=O)c1cc(-c2nn(C)c(=O)c3ccccc23)ccc1C	WT yeast gro inh 70 (no result: bCat nuc transl)
Fc1ccc(NC(=S)N2CCN(C/C=C/c3ccccc3)CC2)c(F)c1	none (no result: Pf gamet viab)
Cc1onc(-c2ccccc2Cl)c1C(=O)Nc1nnc(-c2ccc(Cl)cc2Cl)s1	WT yeast gro inh 63 (no result: Pf gamet viab, KCC2 mod)
CCOC(=O)N1CCN(C(=O)CSc2ccc(-c3ccc(OC)cc3)nn2)CC1	none
CC(C(=O)O)N1C(=O)C2C3CC(C2C1=O)C1C(c2ccccc2)c2sc(=O)[nH]c2SC31 (stereo unspecified)	none
O=C(Nc1nnc(-c2ccc3c(c2)CCCC3)o1)c1ccccc1	WT yeast gro inh 75, KCC2 mod 79 (no result: Pf gamet viab)
CSC(=S)N/N=C/c1ccc(N(C)C)cc1	KCC2 mod 61
CCOc1ccc(CNc2ccc(S(N)(=O)=O)cc2)cc1	none
COc1cc(/C=N/n2cc(-c3ccccc3)[nH]c2=S)cc(OC)c1O	none (no result: MT stabilize HCS, WT yeast gro inh)
Cc1c(C(=O)NN)sc(-c2ccccc2)c1C#N	none
CCOC(=O)C1=CN(c2cccc(F)c2)C=C(C(=O)OCC)C1c1cc(OC)c(O)c([N+](=O)[O-])c1	WT yeast gro inh 88 (no result: Pf gamet viab, KCC2 mod)
COc1ccccc1NCc1nnc(-c2ccccc2)o1	none (no result: MT stabilize HCS, WT yeast gro inh, KCC2 mod, bCat nuc transl)
O=C(O)c1cc(NC(=O)c2ccccc2[N+](=O)[O-])ccc1O	none
O=[N+]([O-])c1ccccc1N/N=C/c1c[nH]c2ccccc12	none (no result: bCat nuc transl)
Fc1cccc2sc(Nc3nc4cc5c(cc4s3)OCCO5)nc12	KCC2 mod 11 (no result: Pf gamet viab)
N#Cc1c2c(c(Nc3ccc(O)cc3)n3c1nc1ccccc13)CCC2	none
CCOC(=O)N1CCN(S(=O)(=O)c2ccc(C)cc2)C1c1ccc(OC)cc1 (stereo unspecified)	WT yeast gro inh 84.8
Nc1nc2ccc(S(=O)(=O)N3CCCCC3)cc2s1	WT yeast gro inh 70 (no result: Pf gamet viab)
CCCN(CC(=O)Nc1cc(Cl)cc(Cl)c1)CC(=O)Nc1ccc(F)c(F)c1F	WT yeast gro inh 73
CCn1c(=O)c(C(=O)Nc2ncccc2C)c(O)c2ccccc21	WT yeast gro inh 59.3 (no result: KCC2 mod)
COCCNC(=O)C(Cc1c[nH]c2ccccc12)NC(=O)OCc1ccccc1 (stereo unspecified)	none (no result: MT stabilize HCS, WT yeast gro inh, KCC2 mod, bCat nuc transl)
O=C(Nc1ccc(N2CCOCC2)cc1)C1(c2ccc(Cl)cc2)CCC1	MT stabilize HCS 9.9
COc1ccc(S(=O)(=O)n2cnc3ccccc32)cc1OC	none (no result: MT stabilize HCS, WT yeast gro inh, KCC2 mod, bCat nuc transl)
O=C1Nc2ccccc2/C1=N\N=C\C1=C(N2CCOCC2)C(=C\c2ccccc2)/CC1	WT yeast gro inh 61 (no result: KCC2 mod)
CC(C)OC(=O)c1cc(NC(=O)c2nn(C)cc2Br)cc(C(=O)OC(C)C)c1	none
CCCCOC(=O)c1ccc(NC(=O)c2cnccn2)cc1	none (no result: Pf gamet viab)
Cc1ccc(-n2[nH]c(C)c(/C=N/Nc3ccc([N+](=O)[O-])cc3[N+](=O)[O-])c2=O)cc1C	WT yeast gro inh 70.1 (no result: bCat nuc transl)
Cc1ccc(Nc2nc(N)c([N+](=O)[O-])c(N3CCCC(C)C3)n2)cc1C (stereo unspecified)	WT yeast gro inh 96 (no result: Pf gamet viab)
O=[N+]([O-])C(/C=C(\Cl)[N+](=O)[O-])=C(N1CCCCC1)N1CCCCC1	none (no result: Pf gamet viab)
COc1ccc(F)cc1S(=O)(=O)Nc1cccc(C(=O)O)c1	none (no result: Pf gamet viab, bCat nuc transl)
O=C1NC(=Nc2ccccc2)S/C1=C\c1cccn1-c1ccccc1	MT stabilize HCS 20.5 (no result: Pf gamet viab)
C/C(N)=C(/C#N)C(=O)CSc1nnc(Nc2cccc(C)c2C)s1	none (no result: Pf gamet viab)
O=C(NCc1cccs1)c1cc(-c2ccccc2)nc2ccccc12	none
CCN(CC)c1ccc(-c2nc3cnccc3n2C)cc1	none
CS(=O)(=O)c1ccc(C(=O)OCC(=O)NC(=O)C2CCCCC2)cc1[N+](=O)[O-]	none
Cc1ccc(OS(=O)(=O)c2cn(C)c(=O)n(C)c2=O)cc1C	none
NC(=NC(=O)c1ccccc1)N1N=CCC1c1ccccc1 (stereo unspecified)	none
O=C(NCc1ccc2c(c1)OCO2)c1ccc(CSCc2ccccc2Cl)o1	none (no result: Pf gamet viab)
